Active and inactive are the calls of the source. The rule behind the calls is not given here.
Legend:
[1] = biological target: CDK2/Cyclin A2 (Homo sapiens) (UniProt P24941+P20248); test: Inhibition of CDK2/CycA (unknown origin) assessed as residual activity at 10 uM relative to control; format: protein-complex assay
MCF7 [2] = test: Cell cycle arrest in human MCF7 cells assessed as accumulation at G2/M phase at 1 uM after 24 hrs using propidium iodide staining by FACS analysis (reference value: 22.13%); format: functional
MCF7 [3] = test: Antiproliferative activity against human MCF7 cells after 3 days by SRB assay; format: functional, cell-based; details: MCF7, 72 h
In short: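 Cells grown at 37 °C, 5% CO2, with 10% heat-inactivated FBS: LXFL529L in RPMI 1640, MCF7 and HT29 in DMEM. Seeded, allowed 24 h growth, then exposed to the drug at various concentrations for 3 days in serum medium. Fixed with TCA for 1 h at 4 °C, stained with 0.4% SRB, eluted in 10 mM Tris pH 10.5, read at 570 nm as % T/C. IC50 taken from dose–response curves of at least three independent experiments.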

[4] = biological target: Serine/threonine-protein kinase PLK1 (Homo sapiens) (UniProt P53350); test: Inhibition of human Plk1 assessed as residual activity at 1 uM relative to control
Serine/threonine-protein kinase PLK1 (Homo sapiens), sequence (P53350 whole entry): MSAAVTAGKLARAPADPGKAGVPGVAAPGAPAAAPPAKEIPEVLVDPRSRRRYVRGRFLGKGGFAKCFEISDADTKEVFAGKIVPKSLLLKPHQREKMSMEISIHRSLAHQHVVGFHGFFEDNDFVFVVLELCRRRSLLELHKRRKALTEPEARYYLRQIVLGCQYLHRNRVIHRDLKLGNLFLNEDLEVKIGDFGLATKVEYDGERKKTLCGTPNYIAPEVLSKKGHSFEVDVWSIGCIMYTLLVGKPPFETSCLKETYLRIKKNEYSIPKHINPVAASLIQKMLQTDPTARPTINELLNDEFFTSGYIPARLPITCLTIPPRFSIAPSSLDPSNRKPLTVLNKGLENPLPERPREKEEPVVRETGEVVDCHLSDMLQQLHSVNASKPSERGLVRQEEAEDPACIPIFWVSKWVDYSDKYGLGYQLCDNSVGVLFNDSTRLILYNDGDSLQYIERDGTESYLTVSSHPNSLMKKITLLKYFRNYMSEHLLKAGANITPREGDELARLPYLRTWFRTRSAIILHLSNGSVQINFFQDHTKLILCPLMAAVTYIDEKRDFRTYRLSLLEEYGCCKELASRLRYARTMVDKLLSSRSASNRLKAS

[5] = biological target: Receptor tyrosine-protein kinase erbB-2 (Homo sapiens) (UniProt P04626); test: Inhibition of ERBB2 (unknown origin) assessed as residual activity at 10 uM relative to control
Receptor tyrosine-protein kinase erbB-2 (Homo sapiens), sequence (P04626 whole entry): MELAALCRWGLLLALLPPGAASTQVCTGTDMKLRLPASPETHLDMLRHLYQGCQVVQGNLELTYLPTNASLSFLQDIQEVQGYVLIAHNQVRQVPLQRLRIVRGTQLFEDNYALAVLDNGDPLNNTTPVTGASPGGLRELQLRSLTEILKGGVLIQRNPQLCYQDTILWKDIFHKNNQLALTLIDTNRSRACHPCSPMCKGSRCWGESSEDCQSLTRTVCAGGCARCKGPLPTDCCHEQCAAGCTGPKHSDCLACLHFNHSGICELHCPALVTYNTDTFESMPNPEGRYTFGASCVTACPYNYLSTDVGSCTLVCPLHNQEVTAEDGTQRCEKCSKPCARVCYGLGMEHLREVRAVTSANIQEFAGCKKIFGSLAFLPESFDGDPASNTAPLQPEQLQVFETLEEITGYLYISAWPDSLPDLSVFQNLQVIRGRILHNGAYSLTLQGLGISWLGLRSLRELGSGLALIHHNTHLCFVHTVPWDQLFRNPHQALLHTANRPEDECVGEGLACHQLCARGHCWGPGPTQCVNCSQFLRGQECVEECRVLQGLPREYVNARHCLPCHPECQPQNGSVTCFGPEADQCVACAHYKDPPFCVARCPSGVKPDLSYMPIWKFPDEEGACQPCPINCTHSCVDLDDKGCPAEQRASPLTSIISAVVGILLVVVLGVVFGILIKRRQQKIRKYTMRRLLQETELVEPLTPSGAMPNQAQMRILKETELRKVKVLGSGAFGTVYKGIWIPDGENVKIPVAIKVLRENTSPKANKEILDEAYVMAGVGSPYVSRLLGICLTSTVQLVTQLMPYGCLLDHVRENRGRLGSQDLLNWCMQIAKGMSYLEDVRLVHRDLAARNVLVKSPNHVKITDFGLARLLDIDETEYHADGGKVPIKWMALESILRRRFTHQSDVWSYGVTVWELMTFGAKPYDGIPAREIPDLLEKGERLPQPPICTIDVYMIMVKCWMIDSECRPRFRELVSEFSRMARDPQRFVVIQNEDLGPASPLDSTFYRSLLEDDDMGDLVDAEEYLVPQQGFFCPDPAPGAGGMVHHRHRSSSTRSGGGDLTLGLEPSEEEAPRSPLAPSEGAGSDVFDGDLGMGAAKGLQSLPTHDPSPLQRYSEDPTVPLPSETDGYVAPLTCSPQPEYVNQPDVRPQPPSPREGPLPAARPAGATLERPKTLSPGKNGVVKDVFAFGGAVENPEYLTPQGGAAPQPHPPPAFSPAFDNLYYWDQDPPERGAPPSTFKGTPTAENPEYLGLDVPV

[6] = biological target: Epidermal growth factor receptor (Homo sapiens) (UniProt P00533); test: Inhibition of human EGFR assessed as residual activity at 1 uM relative to control
[7] = biological target: Death-associated protein kinase 3 (Homo sapiens) (UniProt O43293); test: Inhibition of human ZIPK assessed as residual activity at 1 uM relative to control
[8] = biological target: Proto-oncogene tyrosine-protein kinase receptor Ret (Homo sapiens) (UniProt P07949); test: Inhibition of RET (unknown origin) assessed as residual activity at 10 uM relative to control
[9] = biological target: Serine/threonine-protein kinase VRK2 (Homo sapiens) (UniProt Q86Y07); test: Inhibition of human VRK2 assessed as residual activity at 1 uM relative to control
Serine/threonine-protein kinase VRK2 (Homo sapiens), sequence (Q86Y07 whole entry): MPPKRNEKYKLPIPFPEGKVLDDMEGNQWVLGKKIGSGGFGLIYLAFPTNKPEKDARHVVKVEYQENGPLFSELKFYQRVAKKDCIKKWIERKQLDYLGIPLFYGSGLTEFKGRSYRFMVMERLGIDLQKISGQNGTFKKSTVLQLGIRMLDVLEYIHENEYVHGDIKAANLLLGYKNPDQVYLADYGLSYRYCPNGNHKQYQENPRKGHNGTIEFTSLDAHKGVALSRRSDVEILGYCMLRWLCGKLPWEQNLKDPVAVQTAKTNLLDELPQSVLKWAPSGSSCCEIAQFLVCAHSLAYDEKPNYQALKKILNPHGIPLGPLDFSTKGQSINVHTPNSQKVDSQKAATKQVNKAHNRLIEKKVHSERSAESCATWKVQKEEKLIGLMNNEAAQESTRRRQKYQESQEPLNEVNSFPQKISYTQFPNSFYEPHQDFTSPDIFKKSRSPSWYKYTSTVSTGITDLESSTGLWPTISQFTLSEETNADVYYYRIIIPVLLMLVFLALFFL

[10] = biological target: Receptor-type tyrosine-protein kinase FLT3 (Homo sapiens) (UniProt P36888); test: Inhibition of FLT3 (unknown origin) assessed as residual activity at 10 uM relative to control
HOP-62 = test: Antiproliferative activity against human HOP62 cells after 3 days by sulforhodamine B assay; format: functional; details: HOP-62, 72 h
In short: (§1)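 Tested in the NCI 60 cell line panel. GI50 is the concentration giving 50% inhibition of cell growth, and values are the mean of two series of tests.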

[11] = biological target: T1, Casein kinase II (Homo sapiens) (UniProt P67870+P68400+P19784); test: Inhibition of human CK2 assessed as residual activity at 1 uM relative to control; format: protein-complex assay
[12] = Antiproliferative activity against human HCC2998 cells after 3 days by sulforhodamine B assay; format: functional; details: HCC 2998, 72 h; in short: as §1
[13] = biological target: Focal adhesion kinase 1 (Homo sapiens) (UniProt Q05397); test: Inhibition of FAK fl (unknown origin) assessed as residual activity at 1 uM relative to control
Focal adhesion kinase 1 (Homo sapiens), sequence (Q05397 2-1052 limits assumed): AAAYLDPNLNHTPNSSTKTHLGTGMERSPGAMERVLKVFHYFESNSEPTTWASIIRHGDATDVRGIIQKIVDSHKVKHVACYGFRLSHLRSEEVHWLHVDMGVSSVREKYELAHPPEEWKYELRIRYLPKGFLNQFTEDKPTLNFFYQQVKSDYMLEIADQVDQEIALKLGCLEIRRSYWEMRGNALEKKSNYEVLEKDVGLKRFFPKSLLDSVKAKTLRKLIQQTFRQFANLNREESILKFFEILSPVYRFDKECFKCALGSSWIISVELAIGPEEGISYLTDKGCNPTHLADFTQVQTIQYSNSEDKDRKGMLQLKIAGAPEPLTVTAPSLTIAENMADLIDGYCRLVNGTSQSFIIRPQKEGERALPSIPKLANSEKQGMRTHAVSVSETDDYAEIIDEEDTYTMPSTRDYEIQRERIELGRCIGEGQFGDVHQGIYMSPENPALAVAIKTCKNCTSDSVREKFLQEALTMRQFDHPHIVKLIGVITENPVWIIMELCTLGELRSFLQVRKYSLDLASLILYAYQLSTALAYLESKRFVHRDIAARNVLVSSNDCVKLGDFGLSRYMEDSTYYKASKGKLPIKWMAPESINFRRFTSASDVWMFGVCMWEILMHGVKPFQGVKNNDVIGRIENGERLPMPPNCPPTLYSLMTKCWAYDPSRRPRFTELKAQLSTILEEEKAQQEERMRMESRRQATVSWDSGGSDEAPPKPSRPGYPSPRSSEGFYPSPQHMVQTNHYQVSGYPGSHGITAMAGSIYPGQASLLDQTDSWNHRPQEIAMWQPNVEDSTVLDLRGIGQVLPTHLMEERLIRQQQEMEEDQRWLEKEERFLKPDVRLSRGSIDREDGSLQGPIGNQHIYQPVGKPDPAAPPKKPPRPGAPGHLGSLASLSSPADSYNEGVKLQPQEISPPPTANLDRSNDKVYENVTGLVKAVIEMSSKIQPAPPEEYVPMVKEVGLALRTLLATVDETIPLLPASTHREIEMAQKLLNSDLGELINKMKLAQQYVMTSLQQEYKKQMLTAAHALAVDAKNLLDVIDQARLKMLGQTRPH

[14] = biological target: Ephrin type-B receptor 1 (Homo sapiens) (UniProt P54762); test: Inhibition of human EphB1 assessed as residual activity at 1 uM relative to control
[15] = biological target: T1, Casein kinase II (Homo sapiens); test: Inhibition of CK2 in human PANC1 cells assessed as reduction of Akt phosphorylation at S473 at 0.25 to 8 uM after 2 hrs by Western blot analysis; format: cell-based; details: PANC-1
In short: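 Panc1 cells were cultured in DMEM with 10% heat-inactivated FBS and penicillin/streptomycin at 37 °C and 5% CO2. Cells were treated with a range of concentrations for 2 h, with Ly294002 as positive control. Urea-buffer lysates (20–40 µg protein) were separated on 10% SDS–PAGE and probed for pAkt (S473) and β-actin. Detection was by ECL.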

[16] = biological target: Serine/threonine-protein kinase 33 (Homo sapiens) (UniProt Q9BYT3); test: Inhibition of human STK33 assessed as residual activity at 1 uM relative to control
[17] = biological target: Serine/threonine-protein kinase BRSK1 (Homo sapiens) (UniProt Q8TDC3); test: Inhibition of human BrSK1 assessed as residual activity at 1 uM relative to control
[18] = biological target: T2, Serine/threonine-protein kinase Chk1 (Homo sapiens) (UniProt O14757); test: Inhibition of CHK1 (unknown origin) assessed as residual activity at 10 uM relative to control
T2 sequence (whole entry): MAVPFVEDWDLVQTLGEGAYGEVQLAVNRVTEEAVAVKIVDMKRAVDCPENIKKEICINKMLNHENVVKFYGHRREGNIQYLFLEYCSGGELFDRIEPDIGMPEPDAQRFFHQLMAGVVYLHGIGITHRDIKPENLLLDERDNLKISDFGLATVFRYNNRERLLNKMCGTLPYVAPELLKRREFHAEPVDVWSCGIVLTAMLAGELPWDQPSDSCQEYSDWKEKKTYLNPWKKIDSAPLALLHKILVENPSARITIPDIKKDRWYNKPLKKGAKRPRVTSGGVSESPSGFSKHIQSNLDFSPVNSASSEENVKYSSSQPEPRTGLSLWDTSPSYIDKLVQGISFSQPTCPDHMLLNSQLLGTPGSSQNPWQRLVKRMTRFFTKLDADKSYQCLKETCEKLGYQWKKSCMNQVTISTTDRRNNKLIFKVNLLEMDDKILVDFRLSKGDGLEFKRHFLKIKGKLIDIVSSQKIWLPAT

SK-OV-3 = test: Antiproliferative activity against human SKOV3 cells after 3 days by sulforhodamine B assay; format: functional; details: SK-OV-3, 72 h; in short: as §1
[19] = biological target: Insulin-like growth factor 1 receptor (Homo sapiens) (UniProt P08069); test: Inhibition of human IGF-1R assessed as residual activity at 1 uM relative to control
[20] = biological target: Misshapen-like kinase 1 (Homo sapiens) (UniProt Q8N4C8); test: Inhibition of human MINK assessed as residual activity at 1 uM relative to control
[21] = biological target: Ribosomal protein S6 kinase alpha-3 (Homo sapiens) (UniProt P51812); test: Inhibition of human Rsk2 assessed as residual activity at 1 uM relative to control
[22] = biological target: Casein kinase II subunit alpha' (Homo sapiens) (UniProt P19784); test: Inhibition of human CK2a2 assessed as residual activity at 1 uM relative to control
Casein kinase II subunit alpha' (Homo sapiens), sequence (P19784 whole entry, looked up): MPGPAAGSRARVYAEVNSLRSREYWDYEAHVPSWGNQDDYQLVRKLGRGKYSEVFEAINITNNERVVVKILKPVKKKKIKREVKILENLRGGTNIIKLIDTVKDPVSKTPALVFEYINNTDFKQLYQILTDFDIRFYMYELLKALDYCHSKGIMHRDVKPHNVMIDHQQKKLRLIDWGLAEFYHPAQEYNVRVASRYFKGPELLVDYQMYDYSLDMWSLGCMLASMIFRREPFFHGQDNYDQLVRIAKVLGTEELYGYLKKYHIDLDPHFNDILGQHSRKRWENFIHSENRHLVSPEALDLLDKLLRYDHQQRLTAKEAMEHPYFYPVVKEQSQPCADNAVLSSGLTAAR

MCF7 [23] = test: Cell cycle arrest in human MCF7 cells assessed as accumulation at sub-G1 phase at 0.5 uM after 24 hrs using propidium iodide staining by FACS analysis (reference value: 0.17%); format: functional
[24] = biological target: MAP kinase-activated protein kinase 2 (Homo sapiens) (UniProt P49137); test: Inhibition of human MAPKAP-K2 assessed as residual activity at 1 uM relative to control
[25] = biological target: Serine/threonine-protein kinase TAO2 (Homo sapiens) (UniProt Q9UL54); test: Inhibition of human TAO2 assessed as residual activity at 1 uM relative to control
Serine/threonine-protein kinase TAO2 (Homo sapiens), sequence (Q9UL54 whole entry): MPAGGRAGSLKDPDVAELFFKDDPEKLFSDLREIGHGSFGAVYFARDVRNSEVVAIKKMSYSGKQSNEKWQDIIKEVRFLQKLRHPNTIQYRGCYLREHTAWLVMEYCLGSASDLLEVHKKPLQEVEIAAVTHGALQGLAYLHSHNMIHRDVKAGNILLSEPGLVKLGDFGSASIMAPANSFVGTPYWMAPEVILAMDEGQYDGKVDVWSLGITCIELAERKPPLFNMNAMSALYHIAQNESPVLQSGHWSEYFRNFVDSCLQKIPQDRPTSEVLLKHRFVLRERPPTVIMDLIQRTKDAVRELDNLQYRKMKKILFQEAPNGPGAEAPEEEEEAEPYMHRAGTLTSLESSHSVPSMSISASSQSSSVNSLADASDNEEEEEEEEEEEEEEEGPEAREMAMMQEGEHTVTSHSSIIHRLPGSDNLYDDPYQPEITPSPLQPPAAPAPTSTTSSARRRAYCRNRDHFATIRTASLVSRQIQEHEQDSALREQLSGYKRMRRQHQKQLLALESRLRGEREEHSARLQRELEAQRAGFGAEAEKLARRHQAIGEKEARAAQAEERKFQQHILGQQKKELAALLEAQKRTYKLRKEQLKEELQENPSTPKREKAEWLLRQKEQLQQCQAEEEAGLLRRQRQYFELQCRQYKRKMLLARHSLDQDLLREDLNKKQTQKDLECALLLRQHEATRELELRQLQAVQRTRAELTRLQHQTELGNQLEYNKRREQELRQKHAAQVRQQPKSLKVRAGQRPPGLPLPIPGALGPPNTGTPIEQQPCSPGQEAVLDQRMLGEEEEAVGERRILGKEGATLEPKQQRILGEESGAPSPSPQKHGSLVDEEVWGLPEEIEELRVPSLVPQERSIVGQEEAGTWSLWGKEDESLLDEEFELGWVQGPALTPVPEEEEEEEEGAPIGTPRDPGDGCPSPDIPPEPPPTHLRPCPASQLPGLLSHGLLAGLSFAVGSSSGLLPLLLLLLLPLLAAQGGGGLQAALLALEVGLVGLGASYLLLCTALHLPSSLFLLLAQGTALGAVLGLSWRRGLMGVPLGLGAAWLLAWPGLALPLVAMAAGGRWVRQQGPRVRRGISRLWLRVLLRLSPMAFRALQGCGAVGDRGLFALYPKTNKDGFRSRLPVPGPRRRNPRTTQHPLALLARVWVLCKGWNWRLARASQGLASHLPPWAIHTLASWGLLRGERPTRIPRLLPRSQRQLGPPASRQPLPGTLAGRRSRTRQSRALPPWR

NCI-H322M = test: Antiproliferative activity against human NCI-H322M cells after 3 days by sulforhodamine B assay; format: functional; details: 72 h; in short: as §1

Structure (SMILES): O=C1Nc2ncccc2/C1=C1/Nc2ncccc2C1=O
- Activity [1]: 106%
- Activity (MCF7 [2]): 22.63%
- IC50 (MCF7 [3]): 500 nM
- Activity [4]: 101%
- Activity [5]: 102%
- Activity [6]: 120%
- Activity [7]: 118%
- Activity [8]: 97%
- Activity [9]: 110%
- Activity [10]: 86%
- GI50 (HOP-62): 1370 nM
- Activity [11]: 49%
- GI50 [12]: 502 nM
- Activity [13]: 94%
- Activity [14]: 114%
- inhibition [15]: Active
- Activity [16]: 91%
- Activity [17]: 69%
- Activity [18]: 99%
- GI50 (SK-OV-3): 3950 nM
- Activity [19]: 112%
- Activity [20]: 62%
- Activity [21]: 94%
- Activity [22]: 28%
- Activity (MCF7 [23]): 0.37%
- Activity [24]: 67%
- Activity [25]: 88%
- GI50 (NCI-H322M): 282 nM
